Test results: ChEMBL document CHEMBL1143391, “Design, synthesis, and evaluation of oxygen-containing macrocyclic peptidomimetics as inhibitors of HCV NS3 protease” (J Med Chem, 2009)

Experiments:
[1] = Binding affinity to HCV NS3 protease by spectrophotometry; design: species or system Hepacivirus hominis
Method in brief: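 Continuous assay with NS4A-tethered single-chain NS3 serine protease, read out chromogenically. Affinity reported as Ki*.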

Hepatitis C virus = experiment: Antiviral activity against HCV RNA replication in human hepatoma cells by replicon assay; format: functional, organism-based, Hepacivirus hominis
[2] = Selectivity for HCV NS3 protease over human neutrophil elastase

CC(C)(C)OC(=O)N[C@H]1CS(=O)(=O)CCCCCCC[C@@H](C(=O)C(=O)NC2CC2)NC(=O)[C@@H]2[C@@H]3[C@H](CN2C1=O)C3(C)C
Ki [1]: 670 nM

C=CCNC(=O)C(=O)[C@@H]1CCCCCCCOC[C@H](NC(=O)OC(C)(C)C)C(=O)N2C[C@H]3[C@@H]([C@H]2C(=O)N1)C3(C)C
Ki [1]: 150 nM

C=CCNC(=O)C(=O)[C@@H]1CCCCCCCOC[C@H](NC(=O)N[C@H](CN2CCCCC2=O)C(C)(C)C)C(=O)N2C[C@H]3[C@@H]([C@H]2C(=O)N1)C3(C)C
Ki [1]: 21 nM
EC90 (Hepatitis C virus; read-out: EC90): 160 nM
Ratio [2]: 160

CC(C)(C)NC(=O)N[C@H](C(=O)N1C[C@H]2[C@@H]([C@H]1C(=O)NC(CC1CCC1)C(=O)C(N)=O)C2(C)C)C(C)(C)C (some centres undefined) [BOCEPREVIR]
Ki [1]: 14 nM
EC90 (Hepatitis C virus; read-out: EC90): 350 nM
Ratio [2]: 2200

C=CCNC(=O)C(=O)[C@@H]1CCCCCCC(=O)CC[C@H](NC(=O)OC(C)(C)C)C(=O)N2C[C@H]3[C@@H]([C@H]2C(=O)N1)C3(C)C
Ki [1]: 320 nM

C=CCNC(=O)C(=O)[C@@H]1CCCCCCCOC[C@H](NC(=O)N[C@H](CN(C)S(=O)(=O)CC)C(C)(C)C)C(=O)N2C[C@H]3[C@@H]([C@H]2C(=O)N1)C3(C)C
Ki [1]: 18 nM
Ratio [2]: 350

C=CCNC(=O)C(=O)[C@@H]1CCCCCCCCC[C@H](NC(=O)OC(C)(C)C)C(=O)N2C[C@H]3[C@@H]([C@H]2C(=O)N1)C3(C)C
Ki [1]: 36 nM

C=CCNC(=O)C(=O)[C@@H]1CCCCCCCO[C@@H](C)[C@H](NC(=O)N[C@H](CN2CCC(C)(C)CC2=O)C(C)(C)C)C(=O)N2C[C@H]3[C@@H]([C@H]2C(=O)N1)C3(C)C
Ki [1]: 8 nM
EC90 (Hepatitis C virus; read-out: EC90): 60 nM
Ratio [2]: 1300

C=CCNC(=O)C(=O)[C@@H]1CCCCCCCOC[C@H](NC(=O)N[C@H](CN2C(=O)CN(C)CC2=O)C(C)(C)C)C(=O)N2C[C@H]3[C@@H]([C@H]2C(=O)N1)C3(C)C
Ki [1]: 15 nM
EC90 (Hepatitis C virus; read-out: EC90): 80 nM
Ratio [2]: 300

C=CCNC(=O)C(=O)[C@@H]1CCCCCCCOC[C@H](NC(=O)N[C@H](CN2C(=O)CC(C)(C)CC2=O)C(C)(C)C)C(=O)N2C[C@H]3[C@@H]([C@H]2C(=O)N1)C3(C)C
Ki [1]: 7 nM
EC90 (Hepatitis C virus; read-out: EC90): 50 nM
Ratio [2]: 300

CC(C)(C)OC(=O)N[C@@H]1C(=O)N2C[C@H]3[C@@H]([C@H]2C(=O)N[C@H](C(=O)C(N)=O)CCCCCCCCCC1(C)C)C3(C)C
Ki [1]: 250 nM

C=CCNC(=O)C(=O)[C@@H]1CCCCCCCOC[C@H](NC(=O)N[C@H](CN(C)S(=O)(=O)c2cccs2)C(C)(C)C)C(=O)N2C[C@H]3[C@@H]([C@H]2C(=O)N1)C3(C)C
Ki [1]: 14 nM
EC90 (Hepatitis C virus; read-out: EC90): 150 nM
Ratio [2]: 100

C=CCNC(=O)C(=O)[C@@H]1CCCCCCCO[C@@H](C)[C@H](NC(=O)N[C@H](CN2C(=O)CC(C)(C)CC2=O)C(C)(C)C)C(=O)N2C[C@H]3[C@@H]([C@H]2C(=O)N1)C3(C)C
Ki [1]: 7 nM
EC90 (Hepatitis C virus): 40 nM
Ratio [2]: 1400

C=CCNC(=O)C(=O)[C@@H]1CCCCCCCOC[C@H](NC(=O)N[C@H](C(=O)C2CC2)C2CCCCC2)C(=O)N2C[C@H]3[C@@H]([C@H]2C(=O)N1)C3(C)C
Ki [1]: 160 nM
Ratio [2]: 9

C=CCNC(=O)C(=O)[C@@H]1CCCCCCCOC[C@H](NC(=O)N[C@H](CN2C(=O)C3CCC(C3)C2=O)C(C)(C)C)C(=O)N2C[C@H]3[C@@H]([C@H]2C(=O)N1)C3(C)C
Ki [1]: 3 nM
EC90 (Hepatitis C virus; read-out: EC90): 30 nM
Ratio [2]: 1500

C=CCNC(=O)C(=O)[C@@H]1CCCCCCCOC[C@H](NC=O)C(=O)N2C[C@H]3[C@@H]([C@H]2C(=O)N1)C3(C)C
Ki [1]: 400 nM

C=CCNC(=O)C(=O)[C@@H]1CCCCNC(=O)OCCC[C@H](NC(=O)OC(C)(C)C)C(=O)N2C[C@H]3[C@@H]([C@H]2C(=O)N1)C3(C)C
Ki [1]: 660 nM

C=CCNC(=O)C(=O)[C@@H]1CCCCCCCOC[C@H](NC(=O)N[C@H](CN2CCC(C)(C)CC2=O)C(C)(C)C)C(=O)N2C[C@H]3[C@@H]([C@H]2C(=O)N1)C3(C)C
Ki [1]: 21 nM
EC90 (Hepatitis C virus; read-out: EC90): 100 nM
Ratio [2]: 140

C=CCNC(=O)C(=O)[C@@H]1CCCCCCCO[C@@H](C)[C@H](NC(=O)N[C@H](CN2C(=O)C3CCC(C3)C2=O)C(C)(C)C)C(=O)N2C[C@H]3[C@@H]([C@H]2C(=O)N1)C3(C)C
Ki [1]: 3 nM
EC90 (Hepatitis C virus; read-out: EC90): 30 nM
Ratio [2]: 2800

C=CCNC(=O)C(=O)[C@@H]1CCCCCCCO[C@@H](C)[C@H](NC(=O)N[C@H](CN2C(=O)CN(C)CC2=O)C(C)(C)C)C(=O)N2C[C@H]3[C@@H]([C@H]2C(=O)N1)C3(C)C
Ki [1]: 6 nM
EC90 (Hepatitis C virus; read-out: EC90): 60 nM
Ratio [2]: 1100
